Data reported in ChEMBL document CHEMBL1140013, “The 1,4-naphthoquinone scaffold in the design of cysteine protease inhibitors” (Bioorg Med Chem, 2007).
Calls of active or inactive are those of the source. The rule behind the calls is not given here.

Columns and labels:
[1] = target: Pancreatic elastase (Sus scrofa) (UniProt P08419+P00772); test: Inhibition of pig pancreatic elastase; type: protein assay
In short: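 Porcine pancreatic elastase (50 µM stock) was incubated with inhibitor (DMSO stock) in 0.1 M Hepes pH 7.2 for up to 2 h. Timed aliquots were assayed on Suc-Ala-Ala-Ala-4-nitroanilide, following absorbance at 390 nm for 50 s.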

Papain (Carica papaya) [2] = target: T1, Papain (Carica papaya) (UniProt P00784); test: Inhibition of papain at 65 uM after 30 mins
T1 sequence (whole entry): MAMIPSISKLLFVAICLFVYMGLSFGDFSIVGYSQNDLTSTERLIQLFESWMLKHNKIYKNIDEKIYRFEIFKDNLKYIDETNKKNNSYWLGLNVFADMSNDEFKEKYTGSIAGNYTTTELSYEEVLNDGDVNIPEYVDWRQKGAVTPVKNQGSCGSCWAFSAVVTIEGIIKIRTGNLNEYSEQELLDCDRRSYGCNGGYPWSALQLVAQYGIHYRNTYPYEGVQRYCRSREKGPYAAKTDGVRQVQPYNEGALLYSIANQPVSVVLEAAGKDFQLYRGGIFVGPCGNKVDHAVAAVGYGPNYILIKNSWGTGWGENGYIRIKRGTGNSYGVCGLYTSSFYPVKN
In short: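 Papain activated 30 min at 25 °C in 50 mM potassium phosphate pH 7.0 with 2.5 mM EDTA and 2.0 mM DTT. Inhibitor in DMSO added to the enzyme in EDTA-only buffer, with control incubations run in parallel. Aliquots went into BAPA substrate in buffer with EDTA and DTT. p-Nitroaniline release read at 410 nm for 4 min at 25 °C.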

Papain (Carica papaya) [3] = target: T1, Papain (Carica papaya); test: Inhibition of papain at 1.3 mM after 20 mins
In short: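 Papain was pre-incubated with inhibitor at 1.3 mM for 20 min. Residual activity on BAPA was read at 410 nm and reported as % inhibition.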

Cathepsin B (Bos taurus) = Cathepsin B (Bos taurus) (UniProt P07688); test: Inhibition of bovine spleen cathepsin B
In short: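 Cathepsin B (10 U/mL) was activated 15 min at 25 °C in 20 mM sodium acetate pH 5.0 with 1.0 mM EDTA and 30 mM DTT. It was then pre-incubated with inhibitor (DMSO stock) in acetate/EDTA buffer (Kitz–Wilson method). Aliquots were assayed on Z-S-Lys-ONp with 2.0 mM DTT, following p-nitrophenol at 326 nm for 3 min at 25 °C. k_obs came from ln(v/v0) versus time, using 4–6 inhibitor concentrations.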

Structure (SMILES) | Activity [1] | also measured
CCOC(=O)CNC1=C(Cl)C(=O)c2ccccc2C1=O | inactive | –
CC1=CC(=O)c2ccccc2C1=O | inactive | –
CCOC(=O)[C@H](Cc1ccccc1)NC1=C(Cl)C(=O)c2ccccc2C1=O | inactive | –
O=C1C=CC(=O)c2ccccc21 | inactive | inhibition (Papain (Carica papaya) [2]): 49.5%
CC(C)CCNC(=O)[C@H](CC(C)C)NC1=CC(=O)c2ccccc2C1=O | inactive | –
O=C1C=C(O)C(=O)c2ccccc21 | inactive | inhibition (Papain (Carica papaya) [3]): 82%
O=C1C=CC(=O)c2c(O)cccc21 | inactive | inhibition (Papain (Carica papaya) [2]): 60.4%
O=C1C=C(Br)C(=O)c2ccccc21 | inactive | –
CNC1=CC(=O)c2ccccc2C1=O | inactive | –
CCOC(=O)[C@H](Cc1ccccc1)NC1=CC(=O)c2ccccc2C1=O | inactive | –
O=C1C(Cl)=C(N2CCOCC2)C(=O)c2ccccc21 | inactive | –
CC1=CC(=O)c2c(C)ccc(C)c2C1=O | inactive | –
CCOC1=CC(=O)c2ccccc2C1=O | inactive | Kinact (Cathepsin B (Bos taurus)): 797 µM
CNC1=C(Br)C(=O)c2ccccc2C1=O | inactive | –
O=C1C(Cl)=C(Cl)C(=O)c2ccccc21 | inactive | –
CC(=O)Oc1cccc2c1C(=O)C=CC2=O | inactive | –
CCOC(=O)[C@H](Cc1ccccc1)NC1=C(Br)C(=O)c2ccccc2C1=O | inactive | –
CCOC(=O)CNC1=C(Br)C(=O)c2ccccc2C1=O | inactive | Kinact (Cathepsin B (Bos taurus)): 55.9 µM
CCOC(=O)CNC1=CC(=O)c2ccccc2C1=O | inactive | Kinact (Cathepsin B (Bos taurus)): 14 µM
